High-throughput results deposited in PubChem by several laboratories.
An excerpt weighted towards active compounds, which were near 2.3% of everything screened.
EBV gp42 inh: EBV gp42 inhibition; 220,000 compounds, 0.42% hits; Fluorescence polarization binding assay, mP read-out; inhibition, % (tested at 21.74 µM); in the data active means inhibition above about 50%
Target sequence (Q1HVG2 whole entry, looked up): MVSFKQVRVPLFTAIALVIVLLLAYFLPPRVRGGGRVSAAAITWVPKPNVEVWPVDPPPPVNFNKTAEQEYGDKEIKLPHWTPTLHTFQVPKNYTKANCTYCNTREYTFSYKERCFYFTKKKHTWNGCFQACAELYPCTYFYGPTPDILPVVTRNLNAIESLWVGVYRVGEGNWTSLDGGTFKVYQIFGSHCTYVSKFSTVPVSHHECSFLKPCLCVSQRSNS
GPR7 antag: human neuropeptides B/W receptor 1 antagonism | P48145 | GPR7-expressing cells, fluorescence antagonist assay | inhibition, % at 4.4 µM | 290,000 compounds, 1.1% hits | AID 1861; in the data active means inhibition above about 16%, passing the limit was not always enough;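 further: cells stimulated with the agonist NPW; 0% = agonist with vehicle and 100% = vehicle without agonist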
NS3 helicase inh: blocks Hepatitis C virus NS3 helicase unwinding | NS3 helicase DNA unwinding, Cy5 molecular beacon fluorescence | inhibition, % at 10.9 µM | 290,000 compounds, 0.56% hits;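 active means inhibition above the mean of all tested compounds plus 3 SD, set per campaign, cut at about 35% in these data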;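 further: 0% = DMSO wells and 100% = thioflavine S control wells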
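Measured by: Cy5 fluorescence, 0 and 60 min reads / Assay system: NS3 helicase fragment of HCV / Control set: low DMSO, high thioflavine S at 110 µM / Times: 1 h reaction at 25 °C, ATP-initiated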
EBNA-1 inhibitor: blocks EBNA-1 binding to DNA; EBNA-1 DNA binding, fluorescence polarization; inhibition, % at 14.8 µM; 300,000 compounds, 0.34% hits; AID 1950; in the data active means inhibition above about 28%
ZTA counter: counter-screen for EBNA-1 inhibitors: inhibitors of Epstein-Barr virus ZTA; P03206; ZTA-DNA binding, fluorescence polarization; inhibition, % at 11 µM; 320,000 compounds, 0.15% hits; AID 2234; in the data active means inhibition above about 33%
Target sequence (P03206 whole entry, looked up): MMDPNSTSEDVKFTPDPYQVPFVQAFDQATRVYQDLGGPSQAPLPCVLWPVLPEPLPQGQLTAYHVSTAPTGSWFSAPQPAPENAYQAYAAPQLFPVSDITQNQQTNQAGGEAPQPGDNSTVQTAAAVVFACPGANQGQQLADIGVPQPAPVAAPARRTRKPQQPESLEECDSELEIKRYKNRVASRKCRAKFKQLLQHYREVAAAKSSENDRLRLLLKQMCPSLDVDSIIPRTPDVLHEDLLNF
HCV core dimer: blocks dimerization of HCV core protein; TR-FRET GST/Flag-core106 dimerization, 1536-well; inhibition, % at 5 µM; 300,000 compounds, 0.33% hits;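 active means inhibition above the mean of all tested compounds plus 3 SD, set per screening campaign, cut at about 45% in these data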
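Material: GST/Flag-tagged HCV core106 proteins. Incubation: 4 h, 22.5 °C incubation. Read-out basis: inhibition (%) from 671 over 617 nm ratio. Measured by: TR-FRET, excitation 340 nm, emission 617 and 671 nm.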
NS3 hel confirm: HCV NS3 helicase inhibition, confirmation assay. shares compounds with NS3 helicase inh. NS3 helicase DNA unwinding, Cy5 molecular beacon fluorescence. inhibition, % at 10.9 µM. 1,600 compounds, 31% hits. AID 1943;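 active means inhibition above the mean of all tested compounds plus 3 SD, cutoff set per campaign, cut at about 36% in these data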
DNA FID counter: displaces DNA intercalator in HCV helicase counter-screen; shares compounds with NS3 helicase inh; DNA fluorescent intercalator displacement, fluorescence; inhibition, % at 7.9 µM; 1,600 compounds, 4% hits; AID 1945; in the data active means inhibition above about 37%;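 further: 0% = vehicle and 100% = reference compound; higher means more displacement of ethidium bromide from the DNA hairpin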
Numbers without * were called inactive; / = not tested or not shown.

SMILES | EBV gp42 inh | GPR7 antag | NS3 helicase inh | EBNA-1 inhibitor | ZTA counter | HCV core dimer | NS3 hel confirm | DNA FID counter
CCn1c(COc2ccccc2C)nnc1SCC(=O)Nc1ccc2c(c1)OCCO2 | 0 | -4 | -6 | / | / | / | / | /
COc1ccc(S(=O)(=O)Nc2nc3ccccc3nc2NCC2CCCO2)cc1 (centres undefined) | -8 | -18 | -11 | -4 | 4 | 2 | / | /
Cc1cccc(NC(=S)Nc2ccc(N3CCOCC3)cc2)c1C | 8 | 1 | 40* | -4 | -1 | -6 | -14 | -2
O=S(=O)(Nc1nc2ccccc2nc1Cl)c1cccc(C(F)(F)F)c1 | / | -16 | -1 | 7 | -7 | -7 | / | /
Cc1c(NC(=O)COC(=O)c2ccccc2Cl)c(=O)n(-c2ccccc2)n1C | -16 | 1 | 108* | 2 | -3 | 0 | -11 | -1
CCOC(=O)C1CCCN(C(=O)c2cc3c(=O)n(C)c4ccccc4c3n2C)C1 (centres undefined) | -3 | -8 | 75* | 9 | 13 | 4 | -10 | -31
Cc1ccc(/C=C2/SC(=O)NC2=S)o1 | 41 | 4 | 53* | / | / | / | 38* | 17
Cc1ccc(C)c(NC(=O)Cc2ccc(S(=O)(=O)N3CCCCC3)s2)c1 | -3 | 20 | 9 | 3 | -1 | 17 | / | /
O=C(CNC(=O)c1ccc(Br)o1)OCc1ccc(Br)cc1 | / | / | / | / | -7 | / | / | /
Cc1ccc(CNC(=O)CS(=O)(=O)Cc2nc(-c3ccc(C)cc3)oc2C)cc1 | / | 10 | 41* | -3 | -5 | -6 | -6 | -17
O=C(Cc1cccs1)N1CCN(S(=O)(=O)c2ccc(F)c(F)c2)CC1 | / | / | / | / | -23 | / | / | /
CCCCNC(=O)[C@@H]1CSC2c3ccc(OC)c(OC)c3C(=O)N21 (some centres undefined) | / | -1 | 13 | 2 | -13 | -1 | / | /
O=C(O)CCCN1C(=O)/C(=C\c2ccco2)SC1=S | -2 | -2 | 39* | / | / | / | 29 | 5
S=C(NCCCn1ccnc1)Nc1cccc(Cl)c1 | -11 | -10 | -9 | -4 | 2 | -1 | / | /
O=C1N=c2ccccc2=C1c1sc(Nc2ccc(O)cc2)nc1O | 63* | 13 | 72* | / | / | / | 27 | 4
O=C(CCC1CCN(Cc2ccc(C#CCCO)cc2)CC1)NC1CC1 | / | 2 | -1 | 0 | -4 | -1 | / | /
COC(=O)C1=C(C)NC(=O)NC1c1ccc2c(c1)OCO2 (centres undefined) | / | -13 | 7 | 4 | -1 | 1 | / | /
CC(=O)c1ccc(NC(=S)Nc2ccc(Br)c(Cl)c2)cc1 | 1 | -7 | 2 | -2 | 6 | 0 | / | /
COc1ccc(-c2ccc(CCC(=O)O)n2NC(N)=O)cc1 | -10 | 11 | -3 | 1 | -2 | -3 | / | /
CN1C(=O)[C@H]2[C@@H](/C=C/c3ccccc3)N3C(=O)CN(CCO)C(=O)[C@@]3(Cc3ccccc3)[C@H]2C1=O | / | -7 | 44* | 1 | 13 | -12 | -14 | -8
C/C(=C/C(=O)Nc1cccc(F)c1)N1CCCC1 | -8 | -1 | 11 | -9 | 2 | 0 | / | /
NS(=O)(=O)c1ccc(N2C(=O)C(=O)/C(=C(/O)c3ccccc3)C2c2ccc(Cl)cc2)cc1 (centres undefined) | -10 | -13 | 41* | 0 | -1 | 4 | 11 | -11
CC(C)(C)[C@H]1C=C(C(=O)NCc2ccccc2)O[C@@H](OCCCCO)C1 | / | / | / | -1 | 6 | 6 | / | /
CC(=O)c1sc(NC(=O)c2ccc(COc3ccccc3Cl)o2)nc1C | / | -5 | 42* | -1 | -5 | 3 | 21 | 15
CCc1ccc(N2NC(=O)/C(=C/C=C/c3ccco3)C2=O)cc1 | -7 | -11 | 50* | 12 | -16 | 0 | 46* | 31
O=C(O)c1cc(NC(=S)NC(=O)C(c2ccccc2)c2ccccc2)ccc1Cl | -4 | -8 | 41* | -4 | 3 | 8 | 76* | -5
